Measured values as given in ChEMBL document CHEMBL1147762, “A new chemical tool for exploring the physiological function of the PDE2 isozyme” (Bioorg Med Chem Lett, 2006).

Legend:
Phosphodiesterase 1 = Phosphodiesterase 1 (Homo sapiens, UniProt P54750+Q01064+Q14123); assay: Inhibitory activity against PDE1 by scintillation proximity assay; assay type: protein assay
In short: (§1)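 Phosphodiesterase inhibition run as a scintillation proximity assay, with enzyme at a concentration in the linear range. Final substrate was 1 µM, below one-third of the enzyme K_M, so that IC50 approximates Ki. Values are means of n experiments with standard deviation.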

[1] = biological target: cGMP-dependent 3',5'-cyclic phosphodiesterase (Homo sapiens, UniProt O00408); assay: Inhibitory activity against PDE2 by scintillation proximity assay; in short: as §1
cGMP-dependent 3',5'-cyclic phosphodiesterase, sequence (O00408 whole entry): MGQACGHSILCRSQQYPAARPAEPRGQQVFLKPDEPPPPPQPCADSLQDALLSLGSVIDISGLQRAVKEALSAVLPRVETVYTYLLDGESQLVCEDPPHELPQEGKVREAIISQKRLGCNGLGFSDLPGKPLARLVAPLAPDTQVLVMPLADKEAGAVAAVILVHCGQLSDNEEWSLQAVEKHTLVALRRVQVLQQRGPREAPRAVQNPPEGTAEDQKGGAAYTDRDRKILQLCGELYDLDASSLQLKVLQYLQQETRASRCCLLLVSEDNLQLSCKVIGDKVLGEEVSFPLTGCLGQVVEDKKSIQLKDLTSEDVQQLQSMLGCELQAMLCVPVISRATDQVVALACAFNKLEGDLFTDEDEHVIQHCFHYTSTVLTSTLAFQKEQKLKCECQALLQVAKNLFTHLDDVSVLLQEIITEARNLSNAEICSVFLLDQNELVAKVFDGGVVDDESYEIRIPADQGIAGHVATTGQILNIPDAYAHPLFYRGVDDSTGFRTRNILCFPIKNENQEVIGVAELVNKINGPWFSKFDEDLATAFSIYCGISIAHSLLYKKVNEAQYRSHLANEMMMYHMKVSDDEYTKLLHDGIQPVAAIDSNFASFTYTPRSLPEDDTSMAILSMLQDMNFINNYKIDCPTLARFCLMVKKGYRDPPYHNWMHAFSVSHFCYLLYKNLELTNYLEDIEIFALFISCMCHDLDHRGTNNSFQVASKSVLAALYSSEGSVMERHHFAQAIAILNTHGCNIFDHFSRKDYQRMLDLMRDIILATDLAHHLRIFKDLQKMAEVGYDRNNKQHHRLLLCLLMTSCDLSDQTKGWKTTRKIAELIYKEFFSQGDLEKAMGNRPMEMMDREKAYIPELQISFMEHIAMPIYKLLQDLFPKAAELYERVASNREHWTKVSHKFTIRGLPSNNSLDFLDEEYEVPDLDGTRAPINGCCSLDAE

Phosphodiesterase 3 = Phosphodiesterase 3 (Homo sapiens, UniProt Q14432+Q13370); assay: Inhibitory activity against PDE3 by scintillation proximity assay; assay type: protein assay; in short: as §1
[2] = biological target: 3',5'-cyclic-AMP phosphodiesterase 4A (Homo sapiens, UniProt P27815); assay: Inhibitory activity against PDE4A by scintillation proximity assay; in short: as §1
3',5'-cyclic-AMP phosphodiesterase 4A, sequence (P27815 whole entry): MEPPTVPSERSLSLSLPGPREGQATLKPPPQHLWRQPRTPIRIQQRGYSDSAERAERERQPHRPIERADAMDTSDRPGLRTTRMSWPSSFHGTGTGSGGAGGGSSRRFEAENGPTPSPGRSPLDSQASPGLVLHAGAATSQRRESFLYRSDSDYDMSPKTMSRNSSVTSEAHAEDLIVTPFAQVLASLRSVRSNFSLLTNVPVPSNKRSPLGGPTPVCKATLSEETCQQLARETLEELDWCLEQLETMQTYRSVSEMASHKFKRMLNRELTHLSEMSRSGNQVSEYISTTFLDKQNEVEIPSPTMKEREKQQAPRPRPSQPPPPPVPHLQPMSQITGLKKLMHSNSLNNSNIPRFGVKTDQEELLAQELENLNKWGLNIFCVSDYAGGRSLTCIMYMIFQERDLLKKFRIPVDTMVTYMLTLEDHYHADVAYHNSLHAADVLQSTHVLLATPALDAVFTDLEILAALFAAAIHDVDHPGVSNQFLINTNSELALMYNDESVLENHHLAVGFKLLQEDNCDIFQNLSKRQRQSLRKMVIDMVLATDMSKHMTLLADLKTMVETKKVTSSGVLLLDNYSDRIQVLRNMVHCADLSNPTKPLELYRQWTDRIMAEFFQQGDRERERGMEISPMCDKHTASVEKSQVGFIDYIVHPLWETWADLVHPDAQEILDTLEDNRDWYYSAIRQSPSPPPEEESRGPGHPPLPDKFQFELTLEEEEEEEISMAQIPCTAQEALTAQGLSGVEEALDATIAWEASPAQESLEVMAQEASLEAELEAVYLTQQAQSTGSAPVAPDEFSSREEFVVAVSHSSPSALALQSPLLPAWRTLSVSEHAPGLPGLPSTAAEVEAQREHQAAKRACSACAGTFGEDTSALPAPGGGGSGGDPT

[3] = biological target: 3',5'-cyclic-AMP phosphodiesterase 4B (Homo sapiens, UniProt Q07343); assay: Inhibitory activity against PDE4B by scintillation proximity assay; in short: as §1
[4] = biological target: 3',5'-cyclic-AMP phosphodiesterase 4C (Homo sapiens, UniProt Q08493); assay: Inhibitory activity against PDE4C by scintillation proximity assay
In short: (§2)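 Scintillation proximity assay for phosphodiesterase inhibition. Enzyme is used at a concentration within the linear range, and its KM was measured. Final substrate concentration is 1 µM, below one-third of KM, so IC50 approximates Ki. Results are means of n experiments with standard deviation.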

[5] = biological target: 3',5'-cyclic-AMP phosphodiesterase 4D (Homo sapiens, UniProt Q08499); assay: Inhibitory activity against PDE4D by scintillation proximity assay; in short: as §2
3',5'-cyclic-AMP phosphodiesterase 4D, sequence (Q08499 whole entry): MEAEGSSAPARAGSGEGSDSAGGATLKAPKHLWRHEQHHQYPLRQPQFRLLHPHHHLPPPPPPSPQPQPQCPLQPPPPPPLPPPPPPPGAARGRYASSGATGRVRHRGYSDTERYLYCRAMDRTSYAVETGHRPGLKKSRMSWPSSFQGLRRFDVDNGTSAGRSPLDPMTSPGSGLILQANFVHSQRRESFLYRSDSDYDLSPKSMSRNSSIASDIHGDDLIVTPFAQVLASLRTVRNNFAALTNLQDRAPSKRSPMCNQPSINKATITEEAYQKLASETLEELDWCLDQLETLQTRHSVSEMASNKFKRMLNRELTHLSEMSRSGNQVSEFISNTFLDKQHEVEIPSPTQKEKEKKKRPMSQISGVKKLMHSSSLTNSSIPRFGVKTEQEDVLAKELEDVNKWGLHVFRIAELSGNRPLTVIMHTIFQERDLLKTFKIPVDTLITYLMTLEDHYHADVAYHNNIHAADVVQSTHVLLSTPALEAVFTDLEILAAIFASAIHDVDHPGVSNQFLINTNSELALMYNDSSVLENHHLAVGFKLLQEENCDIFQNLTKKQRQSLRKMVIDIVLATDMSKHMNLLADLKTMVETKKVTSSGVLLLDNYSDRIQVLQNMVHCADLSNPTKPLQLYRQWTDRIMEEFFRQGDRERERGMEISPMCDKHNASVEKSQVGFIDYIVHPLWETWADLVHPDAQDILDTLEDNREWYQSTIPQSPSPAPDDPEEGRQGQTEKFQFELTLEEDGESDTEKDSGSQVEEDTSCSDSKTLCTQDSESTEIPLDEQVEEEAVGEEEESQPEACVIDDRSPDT

[6] = biological target: cGMP-specific 3',5'-cyclic phosphodiesterase (Homo sapiens, UniProt O76074); assay: Inhibitory activity against PDE5 by scintillation proximity assay; in short: as §2
[7] = biological target: High affinity cAMP-specific and IBMX-insensitive 3',5'-cyclic phosphodiesterase 8A (Homo sapiens, UniProt O60658); assay: Inhibitory activity against PDE8A by scintillation proximity assay; in short: as §2
High affinity cAMP-specific and IBMX-insensitive 3',5'-cyclic phosphodiesterase 8A, sequence (O60658 whole entry): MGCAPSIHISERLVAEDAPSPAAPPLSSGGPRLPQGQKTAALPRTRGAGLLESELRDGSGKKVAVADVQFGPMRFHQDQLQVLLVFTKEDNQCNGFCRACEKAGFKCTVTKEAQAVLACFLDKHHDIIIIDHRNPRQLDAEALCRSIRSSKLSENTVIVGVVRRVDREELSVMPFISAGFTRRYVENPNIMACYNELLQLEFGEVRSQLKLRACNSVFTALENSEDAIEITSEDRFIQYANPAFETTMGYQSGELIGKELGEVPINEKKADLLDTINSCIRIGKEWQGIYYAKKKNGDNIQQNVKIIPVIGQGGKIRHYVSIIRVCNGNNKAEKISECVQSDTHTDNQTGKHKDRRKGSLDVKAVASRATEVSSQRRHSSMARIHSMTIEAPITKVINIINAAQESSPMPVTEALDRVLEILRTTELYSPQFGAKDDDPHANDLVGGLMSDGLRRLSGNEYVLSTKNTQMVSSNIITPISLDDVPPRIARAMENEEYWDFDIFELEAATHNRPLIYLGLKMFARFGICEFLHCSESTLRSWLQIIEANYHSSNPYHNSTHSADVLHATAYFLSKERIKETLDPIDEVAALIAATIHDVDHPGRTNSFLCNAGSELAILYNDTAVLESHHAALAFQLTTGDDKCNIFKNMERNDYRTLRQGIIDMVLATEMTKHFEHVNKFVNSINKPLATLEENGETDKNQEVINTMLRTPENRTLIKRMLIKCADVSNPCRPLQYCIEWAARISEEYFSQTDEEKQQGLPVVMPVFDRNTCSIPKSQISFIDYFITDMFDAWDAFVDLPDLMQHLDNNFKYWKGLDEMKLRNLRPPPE

[8] = biological target: High affinity cAMP-specific and IBMX-insensitive 3',5'-cyclic phosphodiesterase 8B (Homo sapiens, UniProt O95263); assay: Inhibitory activity against PDE8B by scintillation proximity assay; in short: as §2
High affinity cAMP-specific and IBMX-insensitive 3',5'-cyclic phosphodiesterase 8B, sequence (O95263 whole entry): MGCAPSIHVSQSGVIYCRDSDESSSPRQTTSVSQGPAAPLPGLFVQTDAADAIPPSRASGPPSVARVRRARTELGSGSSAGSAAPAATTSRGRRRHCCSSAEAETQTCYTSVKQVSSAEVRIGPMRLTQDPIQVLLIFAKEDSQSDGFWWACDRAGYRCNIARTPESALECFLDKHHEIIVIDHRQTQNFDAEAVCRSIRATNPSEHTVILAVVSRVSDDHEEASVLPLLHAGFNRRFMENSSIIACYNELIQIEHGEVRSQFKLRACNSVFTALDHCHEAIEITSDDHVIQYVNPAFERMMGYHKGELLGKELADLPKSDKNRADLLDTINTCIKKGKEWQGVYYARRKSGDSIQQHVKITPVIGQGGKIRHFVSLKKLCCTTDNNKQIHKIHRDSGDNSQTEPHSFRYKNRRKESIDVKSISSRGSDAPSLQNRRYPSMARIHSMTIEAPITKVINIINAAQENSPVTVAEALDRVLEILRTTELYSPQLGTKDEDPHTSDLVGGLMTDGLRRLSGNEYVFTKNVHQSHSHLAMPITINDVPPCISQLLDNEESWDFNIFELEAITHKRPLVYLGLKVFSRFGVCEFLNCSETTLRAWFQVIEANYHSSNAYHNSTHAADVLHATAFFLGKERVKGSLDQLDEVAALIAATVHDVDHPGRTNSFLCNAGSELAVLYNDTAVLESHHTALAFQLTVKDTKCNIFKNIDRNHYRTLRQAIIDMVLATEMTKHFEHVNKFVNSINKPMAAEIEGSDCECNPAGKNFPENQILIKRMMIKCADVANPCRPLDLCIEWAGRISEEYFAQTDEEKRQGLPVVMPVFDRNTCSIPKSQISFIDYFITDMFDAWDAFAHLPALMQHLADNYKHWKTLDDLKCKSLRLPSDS

[9] = biological target: High affinity cGMP-specific 3',5'-cyclic phosphodiesterase 9A (Homo sapiens, UniProt O76083); assay: Inhibitory activity against PDE9 by scintillation proximity assay; in short: as §2
High affinity cGMP-specific 3',5'-cyclic phosphodiesterase 9A, sequence (O76083 whole entry): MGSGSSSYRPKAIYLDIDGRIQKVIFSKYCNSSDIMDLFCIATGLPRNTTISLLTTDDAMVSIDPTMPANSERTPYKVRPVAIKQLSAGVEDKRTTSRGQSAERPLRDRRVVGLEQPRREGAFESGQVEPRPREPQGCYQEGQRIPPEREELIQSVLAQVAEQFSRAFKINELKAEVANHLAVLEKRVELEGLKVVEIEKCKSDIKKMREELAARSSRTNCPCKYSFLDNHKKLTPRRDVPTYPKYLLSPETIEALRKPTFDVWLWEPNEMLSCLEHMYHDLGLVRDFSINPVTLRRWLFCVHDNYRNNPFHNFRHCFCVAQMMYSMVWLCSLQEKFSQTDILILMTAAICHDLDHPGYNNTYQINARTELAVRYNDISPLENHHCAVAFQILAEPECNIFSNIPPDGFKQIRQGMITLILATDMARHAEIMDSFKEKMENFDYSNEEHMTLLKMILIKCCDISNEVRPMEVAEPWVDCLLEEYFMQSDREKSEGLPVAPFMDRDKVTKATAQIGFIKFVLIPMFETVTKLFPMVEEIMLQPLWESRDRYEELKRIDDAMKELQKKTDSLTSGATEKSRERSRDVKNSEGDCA

[10] = biological target: cAMP and cAMP-inhibited cGMP 3',5'-cyclic phosphodiesterase 10A (Homo sapiens, UniProt Q9Y233); assay: Inhibitory activity against PDE10 by scintillation proximity assay; in short: as §1
[11] = Half life in rat liver microsome; assay type: ADME; settings: liver microsomes
[12] = Apical Caco-2 cell membrane permeability; assay type: ADME, cell-based; settings: human
[13] = Basolateral Caco-2 cell membrane permeability; assay type: ADME, cell-based; settings: human
[14] = Turbidimetric solubility at pH 7; assay type: ADME, organism-based, Homo sapiens

Q: Which results are given for `CCCCCC[C@H]([C@H](C)O)n1cnc2c(N)ncnc21` [(+)-EHNA]?
A: IC50 (Phosphodiesterase 1): > 16 µM; IC50 [1]: 0.635 µM; IC50 (Phosphodiesterase 3): > 16 µM; IC50 [2]: > 16 µM; IC50 [3]: > 16 µM; IC50 [4]: > 16 µM; IC50 [5]: > 16 µM; IC50 [6]: > 16 µM; IC50 [7]: > 16 µM; IC50 [8]: > 16 µM; IC50 [9]: > 16 µM; IC50 [10]: > 16 µM; half-life [11]: 31 min; Papp [12]: 34 ×10⁻⁶ cm/s; Papp [13]: 18 ×10⁻⁶ cm/s; solubility kinetic [14]: > 65 µg/mL
